A selection: hits, their analogues and other compounds. The true share with any hit is near 4.1%.
SMARCA2 activ: activators of SMARCA2 function. activation, % at 9.1 µM. 370,000 tested, 1% active. AID 652017. MG213 cells, MMTV-luciferase reporter, dexamethasone, overnight; in the data active means activation above about 7.8%;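 further: 0% = vehicle wells and 100% = reference activator wells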
MC4R ag barr: agonists of human melanocortin 4 receptor (MC4R) beta-arrestin; P32245; U2OS MC4R beta-arrestin complementation, luminescence; percent of melanotan II response, DMSO zero; activation, % at 8.9 µM; 360,000 tested, 0.98% active; AID 540308;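 active means activation above a per-plate cutoff, the mean activation of sample wells on that plate plus 3 SD, cut at about 8% in these data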
Target sequence (P32245 whole entry, looked up): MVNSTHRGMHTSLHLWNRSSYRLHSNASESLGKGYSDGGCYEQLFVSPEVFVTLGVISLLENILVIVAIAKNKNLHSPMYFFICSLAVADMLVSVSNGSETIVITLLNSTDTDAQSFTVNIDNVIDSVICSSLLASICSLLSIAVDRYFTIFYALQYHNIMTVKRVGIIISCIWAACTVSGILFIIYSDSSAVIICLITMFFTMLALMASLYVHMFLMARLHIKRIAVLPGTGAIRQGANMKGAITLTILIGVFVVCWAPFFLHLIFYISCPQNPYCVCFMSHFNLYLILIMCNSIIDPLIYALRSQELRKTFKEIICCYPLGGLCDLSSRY
MPTP block: blocks calcium-induced mitochondrial swelling | isolated mouse mitochondria, Ca2+ swelling absorbance, 30 min | inhibition, % at 10 µM | 360,000 tested, 1.4% active;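 active means inhibition of 50% or more, scaled per plate between neutral and stimulator controls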;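 further: 0% = DMSO wells given calcium and 100% = 1 mM EGTA wells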
MC4R antag cAMP: human MC4R antagonism in cAMP assay; AID 540295; inhibition, % at 6.5 µM; MC4R-expressing cells, MTII-stimulated cAMP, LANCE TR-FRET; 360,000 tested, 0.48% active;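 active means inhibition above its plate's cutoff, the mean of tested wells on that plate plus 3 SD, cut at about 29% in these data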;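 further: 0% = Melanotan II alone and 100% = Melanotan II plus saturating MCL0020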
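Assay system: U2OS cells stably expressing human melanocortin 4 receptor (MC4R) / Dosing: 6.5 µM / Timing: compound 30 min, challenge 1 h, detection 1 h / Measured by: Eu-cAMP/anti-cAMP TR-FRET, emission 671 nm / Replicates: singlicate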
ATG4B inhibitor: inhibitors of human ATG4B cysteine protease | ATG4B cleavage of LC3-PLA2, NBD-HPC fluorescence, 1 h | inhibition, % at 8.33 µM | 340,000 tested, 0.51% active | Q9Y4P1; in the data active means inhibition above about 40%
Target sequence (Q9Y4P1 whole entry, looked up): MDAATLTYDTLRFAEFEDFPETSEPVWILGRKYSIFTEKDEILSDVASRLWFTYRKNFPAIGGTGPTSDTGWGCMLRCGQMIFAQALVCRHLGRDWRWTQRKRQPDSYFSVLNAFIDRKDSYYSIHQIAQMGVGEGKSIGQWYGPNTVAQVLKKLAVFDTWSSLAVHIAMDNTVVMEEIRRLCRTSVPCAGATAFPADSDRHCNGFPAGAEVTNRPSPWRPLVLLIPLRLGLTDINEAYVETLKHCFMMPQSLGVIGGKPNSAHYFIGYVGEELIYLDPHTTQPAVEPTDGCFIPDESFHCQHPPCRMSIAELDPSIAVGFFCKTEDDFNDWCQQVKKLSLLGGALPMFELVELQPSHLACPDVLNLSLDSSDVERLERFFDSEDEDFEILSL
SMARCA2 conf: confirmation of SMARCA2 (BRM) function activators; shares compounds with SMARCA2 activ; MG213 cells, MMTV-luciferase with dexamethasone, luminescence, overnight; MG213 cells expressing E1A, Rb sequestered; DMSO wells 0%, reference activator 100%; activation, % at 9.1 µM; 3,500 tested, 30% active;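 active means activation above its plate's cutoff, the mean activation of tested wells plus 3 SD, cut at about 7.9% in these data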
GAL4-VP16 Luc: GAL4-VP16 reporter activation counter-screen | shares compounds with SMARCA2 activ | HEK293 GAL4-VP16 pG5luc reporter, luciferase luminescence; scaled: DMSO wells 0%, SAHA wells 100% | activation, % at 9.1 µM | 3,500 tested, 41% active | AID 686939;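 active means activation above the solvent-only control well mean plus 3 SD, averaged across control plates, cut at about 5.2% in these data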
Numbers without * were called inactive; x = not tested or not shown.

SMILES	SMARCA2 activ	MC4R ag barr	MPTP block	MC4R antag cAMP	ATG4B inhibitor	SMARCA2 conf	GAL4-VP16 Luc
CC(C)(C)c1ccc(NC(=O)Nc2ccc(OCC(=O)N3CCOCC3)cc2)cc1	8.2*	-4.3	1.9	1.5	-9.8	4.7	15.0*
CCc1ccc2[nH]c(=O)c(CN(Cc3nnnn3C3CCCC3)C3CCCCC3)cc2c1	8.3*	-1.1	-0.9	0.0	-6.2	-0.6	5.8*
CCS(=O)(=O)NCCc1cc2c(OC)ccc(OC)c2[nH]c1=O	1.6	-1.7	-2.8	-3.3	9.4	x	x
CSc1nc(Oc2ccc(F)cc2)c2ccccc2n1	0.6	2.5	5.1	0.9	12.5	x	x
CCCCCC[C@H](CC)CN(C(=O)Oc1ccccc1)c1ccccc1	-4.3	x	x	x	x	x	x
O=C(CSc1nnc(SCc2cccc3ccccc23)s1)Nc1ccccc1-c1ccccc1	-6.8	x	x	x	x	x	x
Cn1c(COc2ccccc2Br)nc2ccccc21	4.9	-0.1	0.8	2.1	7.6	x	x
O=C(N/N=C/c1ccccc1C(F)(F)F)c1ccc(O)cc1	8.3*	-1.8	-0.7	-4.1	4.3	2.3	9.4*
CC(C)CCN(C(=O)Cc1ccccc1F)c1c(N)n(Cc2ccccc2)c(=O)[nH]c1=O	2.6	-4.1	4.3	4.4	6.4	x	x
Cc1ccc(-c2nc(C)c(C(=O)O)s2)cc1	10.9*	-1.8	-0.9	2.5	-2.9	9.5*	7.4*
COC(=O)[C@@]12CCCCC3=C1N(CCC3)C(=O)[C@H]2CC(=O)NCc1cccc(C(F)(F)F)c1	-1.0	x	x	x	x	x	x
CN(C)c1ccc(C=C2C=Cc3ccccc32)cc1	9.3*	-1.1	2.7	4.4	8.1	3.5	10.6*
Cc1ccc(C(=O)COc2cc(C)nc3nncn23)cc1	10.9*	1.5	1.2	-4.5	2.4	-1.5	2.0
CCOC(=O)C1=C(C(=O)OCC)C2N(Cc3ccc(C(F)(F)F)cc3)c3ccccc3[C@@]23C[C@@H](C(=O)OC)N(S(=O)(=O)c2ccc(OC)cc2)C3=N1 (stereo partly specified)	2.4	x	x	x	x	x	x
CC1=C/C(=N\NC(=S)Nc2cccnc2)CC(C)(C)C1	8.1*	-4.4	-3.5	10.4	-13.0	-12.2	21.1*
COC(=O)c1sc(NC(=O)COc2ccc(OC)cc2)nc1C	1.2	-0.1	-0.1	12.9	-7.9	x	x
CCCCCCCCN1C(=O)[C@@H](CC(=O)N2CCSCC2)C[C@@]2(C(=O)OC)C1=C[C@H](C(C)C)O[C@@H]2C1CC1	-0.9	x	x	x	x	x	x
CCOC(CN=c1nc(N(C)C)ss1)OCC	14.4*	-2.8	-0.7	-0.6	-2.4	5.4	5.7*
CC(CN1C(C)CCCC1C)OC(=O)c1ccccc1Br (stereo unspecified)	8.4*	-0.8	2.8	17.5	1.6	2.3	0.1
O=C(c1ccc(Oc2ccccc2)cc1)C1CCCN(C(=O)c2cnccn2)C1 (stereo unspecified)	-2.6	-1.4	3.7	3.2	-1.4	x	x
CCOC(=O)[C@@]12CN(C(=O)OC(C)(C)C)CC=C1N(Cc1ccc(OC)cc1)C(=O)[C@H]2CC(=O)NCC12CC3CC(CC(C3)C1)C2	-2.8	x	x	x	x	x	x
O=C1Nc2ccccc2N(C(=O)c2c(F)cccc2F)C1c1nc2ccccc2[nH]1 (stereo unspecified)	10.4*	x	-0.6	x	x	3.9	10.1*
Cc1cccn2c(=O)c3cc(C(=O)NC4CCCC4)c(=N)n(C4CCCCC4)c3nc12	8.2*	1.3	-0.5	7.2	20.6	8.3*	-1.1
N#Cc1c(N)nc2c(c1N)CC(CCl)O2 (stereo unspecified)	9.7*	-3.1	-0.6	1.6	-7.9	-6.1	-0.2
CCOC(=O)/C(=C/c1c(C)n(C)c2ccc([N+](=O)[O-])cc12)C(C)=O	-0.1	-0.1	2.1	2.9	-1.6	x	x
SMILES	SMARCA2 activ	MC4R ag barr	MPTP block	MC4R antag cAMP	ATG4B inhibitor	SMARCA2 conf	GAL4-VP16 Luc
CC(C)C[C@H]1COc2cccc(F)c2S(=O)(=O)N1Cc1cn(CCC2OCCO2)nn1	-2.0	x	x	x	x	x	x
Nc1c2c(nc3ccccc13)CCCC2	-3.9	-0.6	x	-1.8	-2.2	x	x
CC1(C(=O)Nc2cccc3ccccc23)CCN1C(=O)Cc1ccc(Cl)cc1Cl (stereo unspecified)	-1.7	0.8	0.2	-6.7	x	x	x
COC(=O)[C@@]12CCCCC3=C1N(CCC3)C(=O)[C@H]2CC(=O)NCCC(C)C	-2.6	x	x	x	x	x	x
C[C@H](O)[C@@H]1C(=O)N2CCc3c([nH]c4c(-c5ccccc5)cccc34)[C@@H]2C[C@@H]1N(C)C(=O)/C=C/c1ccccc1	-2.0	x	x	x	x	x	x
CC(C)(C)OC(=O)NCCc1ccccc1/C=C/S(=O)(=O)NCc1ccccc1	-2.0	x	x	x	x	x	x
COc1ccc(C(=O)N2C(=S)NC(=O)/C2=C\c2ccc(C)cc2)cc1	12.7*	1.0	5.7	3.7	27.6	-1.6	1.5
Cc1cccc(N2C(=O)/C(=C/c3cccnc3)SC2=S)c1	-3.7	1.3	0.9	8.6	9.6	x	x
O=C(CCS(=O)(=O)c1ccccc1)Nc1cc(Cl)ccc1F	0.0	x	x	x	x	x	x
c1ccc(CNc2ncnc3sccc23)cc1	-3.2	-1.6	25.8	2.1	-3.1	x	x
Cc1cc(C)nc(S/C=C/C(=O)c2ccccc2F)n1	14.1*	-1.9	2.7	-8.6	5.6	-13.1	2.4
O=C(c1ccco1)N1CCN(c2ccc(F)cc2)CC1	18.4*	0.1	0.9	-2.2	-7.0	2.4	5.8*
CCOC(=O)c1cccc(NC(=O)CN(C)S(=O)(=O)c2ccco2)c1	-5.3	x	x	x	x	x	x
Cc1cccc(NC(=S)NC(=O)c2ccc(-c3ccccc3)cc2)n1	10.8*	4.4	-0.2	19.1	-2.1	10.2*	6.7*
Cc1ccc(-c2nc3c(c(=O)[nH]c(=O)n3Cc3ccccc3)n2Cc2ccccc2)o1	-0.1	-2.4	-3.0	9.1	-5.2	x	x
Cc1nnc(Sc2cc(NCCCO)c([N+](=O)[O-])c3nonc23)s1	10.2*	-5.6	6.0	-32.1	-7.4	-14.5	0.8
COCCNC(=O)C(=O)N/N=C/c1ccccc1C(F)(F)F	11.3*	-1.7	-0.2	-4.7	6.0	0.1	2.1
CCOC(=O)c1csc(NC(=O)C2CCCN(S(=O)(=O)c3ccccc3[N+](=O)[O-])C2)n1 (stereo unspecified)	-3.6	x	x	x	x	x	x
COc1ccccc1OCc1nc2ccccc2n1C	10.2*	-1.3	-0.1	9.5	1.9	12.5*	7.5*
CC(=O)N(Cc1ccccc1)c1nccs1	1.4	x	x	x	x	x	x
CN(CCCOC(=O)c1occ2ccccc12)C1CN(Cc2cn(Cc3ccccc3Cl)nn2)S(=O)(=O)C1 (stereo unspecified)	0.5	x	x	x	x	x	x
C=CCOC(=O)N[C@H](c1ccc2ccccc2c1)[C@H](C)/C=C/CC(=O)OC	-3.3	x	x	x	x	x	x
COc1cccc(CC(=O)Nc2ncc(C)s2)c1	1.7	-1.0	0.1	-4.4	-3.8	x	x
Cc1cc(C)c2c(N)c(C(=O)Nc3ccc([N+](=O)[O-])cc3)sc2n1	8.5*	-1.5	0.8	4.7	5.4	5.4	10.2*
Cc1cc(C)cc(NC(=O)NCc2c(-c3ccccc3)noc2C)c1	-4.3	0.0	26.4	1.9	17.4	x	x

High-throughput results: PubChem BioAssay, several laboratories
